Inhibition and Activity data for three compounds are collected here from ChEMBL document CHEMBL4118021, “Studies of TAK1-centered polypharmacology with novel covalent TAK1 inhibitors” (Bioorg Med Chem, 2017).

The target in test [1] is T1, Mitogen-activated protein kinase kinase kinase 7 (Homo sapiens) (UniProt O43318).
T1 sequence (whole entry): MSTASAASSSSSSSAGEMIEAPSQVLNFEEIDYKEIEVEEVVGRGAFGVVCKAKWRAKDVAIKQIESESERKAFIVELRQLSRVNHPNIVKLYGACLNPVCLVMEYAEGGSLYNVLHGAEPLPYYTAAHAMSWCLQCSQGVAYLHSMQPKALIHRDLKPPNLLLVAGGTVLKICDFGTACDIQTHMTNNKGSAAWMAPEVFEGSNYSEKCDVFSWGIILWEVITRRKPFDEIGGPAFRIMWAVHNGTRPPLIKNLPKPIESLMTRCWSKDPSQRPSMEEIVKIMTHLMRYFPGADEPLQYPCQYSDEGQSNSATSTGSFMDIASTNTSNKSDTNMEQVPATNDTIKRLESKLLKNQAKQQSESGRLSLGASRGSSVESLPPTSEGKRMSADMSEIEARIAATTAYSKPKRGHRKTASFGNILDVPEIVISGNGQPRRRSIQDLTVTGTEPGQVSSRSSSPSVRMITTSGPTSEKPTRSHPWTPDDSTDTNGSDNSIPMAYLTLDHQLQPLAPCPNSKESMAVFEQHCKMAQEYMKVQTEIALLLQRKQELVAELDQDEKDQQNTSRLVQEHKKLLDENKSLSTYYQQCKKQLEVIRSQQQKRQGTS
The experiment in a line: Inhibition of TAK1 in RA patient-derived synovial fibroblasts assessed as inhibition of poly(I:C)-induced cytokine secretion at 3 uM preincubated for 3 hrs followed by poly(I:C) stimulation measured after 18 hrs by sandwich immunoassay. In outline: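 Primary RA synovial fibroblasts (donor RA2159) seeded 1000 cells/well and grown ~24 h at 37 °C, 5% CO2. Starved overnight in basal medium, then ~4 h in basal medium with 0.1% BSA. Two adjacent wells pooled per replicate, in biological duplicate. Supernatants diluted 1:3 and run on Luminex 27-plex/21-plex sandwich immunoassays for 48 analytes, with spiked-ligand and mock-supernatant background controls.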

The target in test [2] is Mitogen-activated protein kinase 13 (Homo sapiens) (UniProt O15264). The experiment in a line: Inhibition of p38d in human SKCO1 cells at 1 uM after 4 hrs using biotin labeled DLKPGNLAVNEDCELK probe by mass-spectrometric analysis relative to control. It is filed as cell-based.
Mitogen-activated protein kinase 13 (Homo sapiens), sequence (O15264 whole entry): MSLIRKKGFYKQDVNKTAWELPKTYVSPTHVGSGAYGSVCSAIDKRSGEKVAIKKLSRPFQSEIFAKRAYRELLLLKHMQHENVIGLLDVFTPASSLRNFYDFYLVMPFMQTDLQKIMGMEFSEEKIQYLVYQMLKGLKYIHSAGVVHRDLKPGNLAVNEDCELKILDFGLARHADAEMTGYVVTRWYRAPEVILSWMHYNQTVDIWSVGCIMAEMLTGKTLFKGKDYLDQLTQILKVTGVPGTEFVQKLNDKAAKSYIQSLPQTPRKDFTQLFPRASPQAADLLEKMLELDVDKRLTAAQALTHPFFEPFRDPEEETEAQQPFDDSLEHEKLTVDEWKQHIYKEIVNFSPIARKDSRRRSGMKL
Another test has as its system NCI-H23. The experiment in a line: Binding affinity to NDUFS7 in human NCI-H23 cells at 1 uM by mass spectrometry based pull down assay. In kind it is cell-based.
The target in test [3] is MOB kinase activator 1B (Homo sapiens) (UniProt Q7L9L4). The experiment in a line: Binding affinity to MOB1B in human NCI-H23 cells at 1 uM by mass spectrometry based pull down assay. It is filed as cell-based.
MOB kinase activator 1B (Homo sapiens), sequence (Q7L9L4 whole entry): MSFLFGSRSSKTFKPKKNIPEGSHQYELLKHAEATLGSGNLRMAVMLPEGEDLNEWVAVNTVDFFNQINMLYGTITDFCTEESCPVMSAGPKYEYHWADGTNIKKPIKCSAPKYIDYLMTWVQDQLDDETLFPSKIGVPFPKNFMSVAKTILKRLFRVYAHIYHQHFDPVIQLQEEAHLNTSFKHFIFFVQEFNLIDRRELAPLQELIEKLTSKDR
Test [4] concerns the target Glycogen synthase kinase-3 alpha (Homo sapiens) (UniProt P49840). The experiment in a line: Binding affinity to GSK3A in human NCI-H23 cells at 1 uM by mass spectrometry based pull down assay. It is filed as cell-based.
For test [5], the target named is Y-box-binding protein 1 (Homo sapiens) (UniProt P67809). The experiment in a line: Binding affinity to YBX1 in human NCI-H358 cells at 1 uM by mass spectrometry based pull down assay. In kind it is cell-based.
Y-box-binding protein 1 (Homo sapiens), sequence (P67809 whole entry): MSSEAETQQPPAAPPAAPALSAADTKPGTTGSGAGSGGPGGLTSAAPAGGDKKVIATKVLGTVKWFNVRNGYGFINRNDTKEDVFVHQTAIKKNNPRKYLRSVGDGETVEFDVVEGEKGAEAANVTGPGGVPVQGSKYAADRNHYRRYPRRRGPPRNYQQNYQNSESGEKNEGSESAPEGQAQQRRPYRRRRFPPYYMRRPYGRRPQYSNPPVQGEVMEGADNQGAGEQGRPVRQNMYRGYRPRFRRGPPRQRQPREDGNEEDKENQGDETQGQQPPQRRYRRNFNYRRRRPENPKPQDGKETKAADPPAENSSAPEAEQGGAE
Test [6] concerns the target Importin subunit alpha-1 (Homo sapiens) (UniProt P52292). The experiment in a line: Binding affinity to KPNA2 in human NCI-H358 cells at 1 uM by mass spectrometry based pull down assay. It is filed as cell-based.
Test [7] deals with Translation initiation factor eIF2B subunit gamma (Homo sapiens) (UniProt Q9NR50). The experiment in a line: Binding affinity to EIF2B3 in human NCI-H358 cells at 1 uM by mass spectrometry based pull down assay. In kind it is cell-based.
Translation initiation factor eIF2B subunit gamma (Homo sapiens), sequence (Q9NR50 whole entry): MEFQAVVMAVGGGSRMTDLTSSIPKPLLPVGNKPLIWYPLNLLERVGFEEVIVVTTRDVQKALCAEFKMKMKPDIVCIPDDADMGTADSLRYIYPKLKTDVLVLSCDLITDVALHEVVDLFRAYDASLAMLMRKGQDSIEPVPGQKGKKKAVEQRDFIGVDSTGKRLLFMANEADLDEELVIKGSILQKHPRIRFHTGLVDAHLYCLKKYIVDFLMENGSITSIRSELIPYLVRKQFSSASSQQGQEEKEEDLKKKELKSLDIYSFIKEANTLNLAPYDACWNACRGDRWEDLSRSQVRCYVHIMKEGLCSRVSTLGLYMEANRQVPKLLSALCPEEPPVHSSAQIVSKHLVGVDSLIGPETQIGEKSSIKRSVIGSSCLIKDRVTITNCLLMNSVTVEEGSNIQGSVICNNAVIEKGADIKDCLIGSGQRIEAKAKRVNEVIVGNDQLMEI

Active and inactive are the calls of the source. The rule behind the calls is not given here.

Glycogen synthase kinase-3 alpha (Homo sapiens), sequence (P49840 2-483 limits assumed): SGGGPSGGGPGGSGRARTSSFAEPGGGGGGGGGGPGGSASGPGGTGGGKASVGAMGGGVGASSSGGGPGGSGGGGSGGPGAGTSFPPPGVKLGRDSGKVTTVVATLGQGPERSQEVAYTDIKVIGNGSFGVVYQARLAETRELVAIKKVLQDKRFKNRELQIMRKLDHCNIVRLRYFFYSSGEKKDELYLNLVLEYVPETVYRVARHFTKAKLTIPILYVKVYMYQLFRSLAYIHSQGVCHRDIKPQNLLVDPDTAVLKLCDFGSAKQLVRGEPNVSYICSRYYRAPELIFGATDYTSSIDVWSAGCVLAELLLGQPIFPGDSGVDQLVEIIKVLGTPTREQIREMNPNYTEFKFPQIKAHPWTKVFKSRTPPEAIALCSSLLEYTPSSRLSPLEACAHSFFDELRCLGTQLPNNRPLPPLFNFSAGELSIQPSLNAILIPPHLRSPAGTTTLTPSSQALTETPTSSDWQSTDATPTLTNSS

The term inhibition denotes the drop in the measured response relative to a control, in per cent. In the case of `C=CC(=O)Nc1ccccc1Oc1nc(Nc2cnn(CCOC)c2)ncc1Cl`, in test [1], the inhibition result was “Active”.
In the case of `C=CC(=O)Nc1ccccc1Nc1nc(Nc2ccc(N3CCN(C)CC3)cc2)ncc1Cl`, in test [2], the inhibition was -8.5%.
As to `C=CC(=O)Nc1ccccc1Nc1nc(Nc2ccc(N3CCN(CCOCCOCCOCCNC(=O)CCCC[C@@H]4SC[C@@H]5NC(=O)N[C@@H]54)CC3)cc2)ncc1Cl`, the result (in the test with NCI-H23; in test [3]; in test [4]; in test [5]; in test [6]; in test [7]) was Active.
